Measured values taken from ChEMBL document CHEMBL1938375, “Design, synthesis and biological evaluation of pyrazole derivatives as potential multi-kinase inhibitors in hepatocellular carcinoma” (Eur J Med Chem, 2012).
pIC50: −log10 of the molar value. Activity calls are given as the source filed them. No cut-off for these calls is given here.

What was measured:
SNU-449 [1] = assay: Cell cycle arrest in human SNU449 cells assessed as accumulation at G1 phase at 100 uM after 48 to 72 hrs using […]propidium iodide staining by flow cytometric analysis; type: functional, cell-based
SNU-449 [2] = assay: Decrease of cyclin D1 level in human SNU449 cells at 50 uM after 72 hrs by Western blotting relative to beta-actin; type: functional
In short: (§1)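 Western blots in SNU449 cells treated at a single intermediate level for 72 h, with DMSO as control. Blots probed cyclin D1, p21, p27 and p53. Band intensities were given as the ratio of protein to β-actin.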

SNU-449 [3] = assay: Effect on p27 expression in human SNU449 cells at 50 uM after 72 hrs by Western blotting relative to beta-actin; type: functional; in short: as §1
SNU-449 [4] = assay: Up-regulation of p21 expression in human SNU449 cells at 50 uM after 72 hrs by Western blotting relative to beta-actin; type: functional; in short: as §1
SNU-449 [5] = assay: Up-regulation of p53 expression in human SNU449 cells at 50 uM after 72 hrs by Western blotting relative to beta-actin; type: functional; in short: as §1
SNU-449 [6] = assay: Induction of apoptosis in human SNU449 cells at 50 to 100 uM after 72 hrs using annexin V/propidium iodide staining by flow cytometric analysis; type: functional, cell-based
In short: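 SNU449 cells were treated at two compound levels for 72 h, with DMSO as control. Apoptosis was detected by Annexin V/propidium iodide staining and flow cytometry, following the kit instructions. Values are averages ± SD.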

SNU-449 [7] = assay: Cytotoxicity against human SNU449 cells at 50 uM after 48 hrs; type: functional, cell-based
In short: (§2)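 Trypan blue exclusion counts on SNU449 cells grown in RPMI 1640 with 10% FBS and antibiotics. Compounds came from 10 mM DMSO stocks, diluted and tested at 50, 100 and 150 for 48 and 72 h in triplicate, with DMSO as control. Viable cells were counted in a Burker chamber. IC50 was derived from percentage viable cells relative to control.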

SNU-449 [8] = assay: Cytotoxicity against human SNU449 cells at 50 uM after 72 hrs; type: functional, cell-based; in short: as §2
SNU-449 [9] = assay: Cytotoxicity against human SNU449 cells after 48 hrs; type: functional, cell-based; conditions: SNU-449, 48 h; in short: as §2
SNU-449 [10] = assay: Cytotoxicity against human SNU449 cells after 72 hrs; type: functional, cell-based; conditions: SNU-449, 72 h; in short: as §2
[11] = target: RAC-alpha serine/threonine-protein kinase (Homo sapiens) (UniProt P31749); assay: Inhibition of AKT phosphorylation in human SNU449 cells at 25 uM after 48 hrs by Western blotting relative to beta-actin; type: cell-based; conditions: SNU-449
Chain of RAC-alpha serine/threonine-protein kinase (Homo sapiens) (P31749 whole entry): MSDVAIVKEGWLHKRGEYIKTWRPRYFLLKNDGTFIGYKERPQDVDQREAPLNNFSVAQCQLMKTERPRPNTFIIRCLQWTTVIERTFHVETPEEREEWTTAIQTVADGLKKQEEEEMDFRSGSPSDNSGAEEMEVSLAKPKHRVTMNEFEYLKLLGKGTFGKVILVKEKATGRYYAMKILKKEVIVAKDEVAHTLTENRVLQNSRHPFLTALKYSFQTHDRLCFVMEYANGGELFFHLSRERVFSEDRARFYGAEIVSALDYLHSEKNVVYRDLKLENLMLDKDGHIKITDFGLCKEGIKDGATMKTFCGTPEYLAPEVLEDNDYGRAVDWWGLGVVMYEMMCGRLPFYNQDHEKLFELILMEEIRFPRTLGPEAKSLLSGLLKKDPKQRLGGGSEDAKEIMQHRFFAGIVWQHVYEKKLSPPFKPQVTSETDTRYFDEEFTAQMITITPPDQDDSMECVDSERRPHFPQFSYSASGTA
In short: (§3)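 Western blot for P-AKT in SNU449 cells treated at 25, 50 and 100 for 48 h and 72 h, with DMSO-treated cells as control. Bands were quantified as the P-AKT to β-actin ratio.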

[12] = target: RAC-alpha serine/threonine-protein kinase (Homo sapiens) (UniProt P31749); assay: Inhibition of AKT phosphorylation in human SNU449 cells at 50 uM after 48 hrs by Western blotting relative to beta-actin; type: cell-based; conditions: SNU-449; in short: as §3
[13] = target: RAC-alpha serine/threonine-protein kinase (Homo sapiens) (UniProt P31749); assay: Inhibition of AKT phosphorylation in human SNU449 cells at 100 uM after 48 hrs by Western blotting relative to beta-actin; type: cell-based; conditions: SNU-449; in short: as §3
[14] = target: RAC-alpha serine/threonine-protein kinase (Homo sapiens) (UniProt P31749); assay: Inhibition of AKT phosphorylation in human SNU449 cells at 25 uM after 72 hrs by Western blotting relative to beta-actin; type: cell-based; conditions: SNU-449; in short: as §3
[15] = target: RAC-alpha serine/threonine-protein kinase (Homo sapiens) (UniProt P31749); assay: Inhibition of AKT phosphorylation in human SNU449 cells at 50 uM after 72 hrs by Western blotting relative to beta-actin; type: cell-based; conditions: SNU-449; in short: as §3
[16] = target: RAC-alpha serine/threonine-protein kinase (Homo sapiens) (UniProt P31749); assay: Inhibition of AKT phosphorylation in human SNU449 cells at 100 uM after 72 hrs by Western blotting relative to beta-actin; type: cell-based; conditions: SNU-449; in short: as §3
[17] = target: RAC-alpha serine/threonine-protein kinase (Homo sapiens) (UniProt P31749); assay: Inhibition of AKT in human SNU449 cells assessed as phosphorylated RpS6 level at 50 uM after 48 hrs by Western blotting relative to beta-actin; type: cell-based; conditions: SNU-449
In short: (§4)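 Western blots in SNU449 cells treated at a single intermediate level for 48 and 72 h, with DMSO as control. Blots probed P-ERK1/2, P-GSK-3β (Ser-9) and P-RpS6. Band intensities were given as the ratio of phosphoprotein to β-actin.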

[18] = target: RAC-alpha serine/threonine-protein kinase (Homo sapiens) (UniProt P31749); assay: Inhibition of AKT in human SNU449 cells assessed as phosphorylated RpS6 level at 50 uM after 72 hrs by Western blotting relative to beta-actin; type: cell-based; conditions: SNU-449; in short: as §4
[19] = target: RAC-alpha serine/threonine-protein kinase (Homo sapiens) (UniProt P31749); assay: Inhibition of AKT in human SNU449 cells assessed as phosphorylated GSK3-beta level at 50 uM after 48 hrs by Western blotting relative to beta-actin; type: cell-based; conditions: SNU-449; in short: as §4
[20] = target: RAC-alpha serine/threonine-protein kinase (Homo sapiens) (UniProt P31749); assay: Inhibition of AKT in human SNU449 cells assessed as phosphorylated GSK3-beta level at 50 uM after 72 hrs by Western blotting relative to beta-actin; type: cell-based; conditions: SNU-449; in short: as §4
[21] = target: RAC-alpha serine/threonine-protein kinase (Homo sapiens) (UniProt P31749); assay: Inhibition of AKT in human SNU449 cells assessed as phosphorylated […] level at 50 uM after 72 hrs by Western blotting relative to beta-actin; type: cell-based; conditions: SNU-449
[22] = target: RAC-alpha serine/threonine-protein kinase (Homo sapiens) (UniProt P31749); assay: Inhibition of AKT in human SNU449 cells assessed as phosphorylated ERK1/2 level at 50 uM after 48 hrs by Western blotting relative to beta-actin; type: cell-based; conditions: SNU-449; in short: as §4
[23] = target: RAC-alpha serine/threonine-protein kinase (Homo sapiens) (UniProt P31749); assay: Inhibition of AKT in human SNU449 cells assessed as phosphorylated ERK1/2 level at 50 uM after 72 hrs by Western blotting relative to beta-actin; type: cell-based; conditions: SNU-449; in short: as §4
SNU-449 [24] = assay: Cell cycle arrest in human SNU449 cells assessed as accumulation at G1 phase at 50 uM after 72 hrs using […]propidium iodide staining by flow cytometric analysis; type: functional, cell-based
[25] = target: RAC-alpha serine/threonine-protein kinase (Homo sapiens) (UniProt P31749); assay: Inhibition of AKT in human SNU449 cells assessed as beta-catenin level at 50 uM after 48 hrs by Western blotting relative to beta-actin; conditions: SNU-449
[26] = target: RAC-alpha serine/threonine-protein kinase (Homo sapiens) (UniProt P31749); assay: Inhibition of AKT in human SNU449 cells assessed as total MDM2 protein level at 50 uM after 72 hrs by Western blotting relative to beta-actin; conditions: SNU-449
[27] = target: RAC-alpha serine/threonine-protein kinase (Homo sapiens) (UniProt P31749); assay: Inhibition of AKT in human SNU449 cells assessed as phosphorylated MDM2 level at 50 uM after 72 hrs by Western blotting relative to beta-actin; conditions: SNU-449
SNU-449 [28] = assay: Cell cycle arrest in human SNU449 cells assessed as decrease in S phase at 100 uM after 48 to 72 hrs using […]propidium iodide staining by flow cytometric analysis
SNU-449 [29] = assay: Cell cycle arrest in human SNU449 cells assessed as accumulation at G1 phase at 25 uM after 48 to 72 hrs using […]propidium iodide staining by flow cytometric analysis; type: functional, cell-based

Row | Ratio [11] | Ratio [12] | Ratio [13] | Ratio [14] | Ratio [15] | Ratio [16] | Ratio [17] | Ratio [18] | Ratio [19] | Ratio [20] | Compound | Activity (SNU-449 [1]) | Ratio (SNU-449 [2]) | Ratio (SNU-449 [3]) | Ratio (SNU-449 [4]) | Ratio (SNU-449 [5]) | Activity (SNU-449 [6]) | Activity (SNU-449 [7]) | Activity (SNU-449 [8]) | pIC50 (SNU-449 [9]) | pIC50 (SNU-449 [10]) | further results
1 | 1.1 | 0.58 | 0.39 | 1.9 | 0.53 | 0.64 | 0.64 | 0.49 | 0.48 | 0.6 | Cc1cccc(NC(=O)c2cc(C(=O)Nc3ccc(N)cc3)n(-c3ccc(N)cc3)n2)c1C | Active | 0.67 | 1.2 | 4.6 | 1.3 | Active | Active | Active | 3.82 | 4.30 | Ratio [21]: 0.46; Ratio [22]: 2; Ratio [23]: 0.91; Activity (SNU-449 [24]): Active; Ratio [25]: 0.41; Ratio [26]: 1.4; Ratio [27]: 0.65; Activity (SNU-449 [28]): Active
2 | 1.2 | 0.26 | 0.07 | 2.2 | 0.32 | 0.5 | 0.5 | 0.29 | 0.18 | 0.93 | Cc1cccc(-c2cc(C(=O)Nc3ccc(N)cc3)n(-c3ccc(N)cc3)n2)c1C | Active | 0.39 | 0.95 | 4.6 | 1.4 | Active | Active | Active | > 4.00 | > 4.30 | Ratio [21]: 0.75; Ratio [22]: 1.5; Ratio [23]: 1.1; Activity (SNU-449 [29]): Active; Ratio [25]: 0.57; Ratio [26]: 1.3; Ratio [27]: 0.4; Activity (SNU-449 [28]): Active
